ChEMBL document CHEMBL3351636, “Synthesis and biological evaluation of sophoridinol derivatives as a novel family of potential anticancer agents” (ACS Med Chem Lett, 2014)
Each block holds one molecule with its values, some of them ahead of it. Activity calls are given as the source filed them. The calls are words filed in the database; no cut-off is given here.

Tests used:
[1] = system: HepG2; test: Cytotoxicity against human HepG2 cells after 48 hrs by MTT assay; type: functional, cell-based; details: HepG2, 48 h
[2] = system: MCF7; test: Cytotoxicity against human MCF7 cells after 48 hrs by MTT assay; type: functional, cell-based; details: MCF7, 48 h
[3] = system: MCF7; test: Cytotoxicity against adriamycin-resistant human MCF7 cells after 48 hrs by MTT assay; type: functional, cell-based; details: MCF7, 48 h
[4] = system: HepG2; test: Cell cycle arrest in human HepG2 cells assessed as accumulation at G0/G1 phase at 1.25 to 5 ug/ml after 24 hrs using propidium iodide by flow cytometry; type: functional, cell-based
How it was run: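 HepG2 cells incubated 24 h with compound at 1.25, 2.5 and 5.0 μg/mL or left untreated (control); cell cycle distribution read by flow cytometry; significance versus untreated control given as P < 0.05 / P < 0.01.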

[5] = Tmax in Sprague-Dawley rat at 25 mg/kg, po as single dose; type: ADME, organism-based; design: dose 25 mg/kg, route oral; details: in vivo
How it was run: (§1)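 Adult male Sprague–Dawley rats (n = 3) received a single oral dose of 25 mg/kg. Nine blood samples were drawn over 24 h to build a plasma concentration–time curve. Parameters were derived by noncompartmental analysis and reported as mean ± deviation.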

[6] = Cmax in Sprague-Dawley rat at 25 mg/kg, po as single dose; type: ADME, organism-based; design: dose 25 mg/kg, route oral; details: in vivo; how it was run: as §1
[7] = AUC (0 to t) in Sprague-Dawley rat at 25 mg/kg, po as single dose; type: ADME, organism-based; design: dose 25 mg/kg, route oral; details: plasma; how it was run: as §1
[8] = AUC (0 to infinity) in Sprague-Dawley rat at 25 mg/kg, po as single dose; type: ADME, organism-based; design: time infinity, dose 25 mg/kg, route oral; details: plasma; how it was run: as §1
[9] = Mean residence time in Sprague-Dawley rat at 25 mg/kg, po as single dose; type: ADME, organism-based; design: dose 25 mg/kg, route oral; details: in vivo; how it was run: as §1
[10] = Half life in Sprague-Dawley rat at 25 mg/kg, po as single dose; type: ADME, organism-based; design: dose 25 mg/kg, route oral; details: in vivo; how it was run: as §1

SMILES: CC(C)(O)CCC[C@@H]1[C@H]2CCCN3CCC[C@H](CN1Cc1c4ccccc4cc4ccccc14)[C@@H]23
IC50 [1]: 2.1 µM

SMILES: COc1ccc(CN2C[C@H]3CCCN4CCC[C@@H]([C@H]34)[C@H]2CCCCO)c(Cl)c1OC
IC50 [1]: 15.7 µM

SMILES: COC(=O)CCC[C@@H]1[C@H]2CCCN3CCC[C@H](CN1Cc1cccc4ccccc14)[C@@H]23
IC50 [1]: 3.3 µM

SMILES: COc1ccc(CN2C[C@H]3CCCN4CCC[C@@H]([C@H]34)[C@H]2CCCCO)cc1
IC50 [1]: > 40 µM

SMILES: OCCCC[C@@H]1[C@H]2CCCN3CCC[C@H](CN1Cc1cccc4ccccc14)[C@@H]23
IC50 [1]: 6.8 µM
IC50 [2]: 9.07 µM
IC50 [3]: 9.51 µM

SMILES: OCCCC[C@@H]1[C@H]2CCCN3CCC[C@H](CN1Cc1ccc4ccccc4c1)[C@@H]23
IC50 [1]: 7.9 µM

SMILES: COC(=O)CCC[C@@H]1[C@H]2CCCN3CCC[C@H](CN1Cc1ccc(OC)c(OC)c1Cl)[C@@H]23
IC50 [1]: 8.4 µM

SMILES: COc1cccc(CN2C[C@H]3CCCN4CCC[C@@H]([C@H]34)[C@H]2CCCC(=O)O)c1OC
IC50 [1]: > 40 µM

SMILES: COC(=O)CCC[C@@H]1[C@H]2CCCN3CCC[C@H](CN1Cc1ccccc1OC)[C@@H]23
IC50 [1]: 10.3 µM

Tmax [5]: 4.6 h
Cmax [6]: 3.4 µM
AUC(0-t) [7]: 10.3 µM·h
AUC(0-inf) [8]: 10.5 µM·h
MRT [9]: 5.4 h
half-life [10]: 12.7 h
SMILES: OCCCC[C@@H]1[C@H]2CCCN3CCC[C@H](CN1Cc1c4ccccc4cc4ccccc14)[C@@H]23
IC50 [1]: 3.1 µM
IC50 [2]: 5.63 µM
IC50 [3]: 5.94 µM
Activity [4]: Active

SMILES: O=C(O)CCC[C@@H]1[C@H]2CCCN3CCC[C@H](CN1Cc1ccc4ccccc4c1)[C@@H]23
IC50 [1]: > 40 µM

SMILES: COc1ccccc1CN1C[C@H]2CCCN3CCC[C@@H]([C@H]23)[C@H]1CCCCO
IC50 [1]: 34.6 µM

SMILES: CC(=O)O[C@H]1C(=O)[C@@]2(C)[C@H]([C@H](OC(=O)c3ccccc3)[C@]3(O)C[C@H](OC(=O)[C@H](O)[C@@H](NC(=O)c4ccccc4)c4ccccc4)C(C)=C1C3(C)C)[C@]1(OC(C)=O)CO[C@@H]1C[C@@H]2O [PACLITAXEL]
IC50 [1]: 15.6 µM

SMILES: O=C(CCC[C@@H]1[C@H]2CCCN3CCC[C@H](CN1Cc1c4ccccc4cc4ccccc14)[C@@H]23)c1ccc(Cl)cc1
IC50 [1]: 2 µM

SMILES: COc1cc(CN2C[C@H]3CCCN4CCC[C@@H]([C@H]34)[C@H]2CCCCO)cc(OC)c1OC
IC50 [1]: > 40 µM

SMILES: CCOc1ccc(CN2C[C@H]3CCCN4CCC[C@@H]([C@H]34)[C@H]2CCCCO)cc1OC
IC50 [1]: > 40 µM

SMILES: CCC(O)(CC)CCC[C@@H]1[C@H]2CCCN3CCC[C@H](CN1Cc1c4ccccc4cc4ccccc14)[C@@H]23
IC50 [1]: 2.7 µM

SMILES: O=C(O)CCC[C@@H]1[C@H]2CCCN3CCC[C@H](CN1Cc1cccc4ccccc14)[C@@H]23
IC50 [1]: > 40 µM

SMILES: COC(=O)CCC[C@@H]1[C@H]2CCCN3CCC[C@H](CN1Cc1cc(OC)c(OC)c(OC)c1)[C@@H]23
IC50 [1]: > 40 µM

SMILES: COC(=O)CCC[C@@H]1[C@H]2CCCN3CCC[C@H](CN1Cc1c4ccccc4cc4ccccc14)[C@@H]23
IC50 [1]: 4.3 µM

SMILES: COC(=O)CCC[C@@H]1[C@H]2CCCN3CCC[C@H](CN1Cc1cccc(OC)c1)[C@@H]23
IC50 [1]: 10.7 µM

SMILES: COc1cccc(CN2C[C@H]3CCCN4CCC[C@@H]([C@H]34)[C@H]2CCCCO)c1Cl
IC50 [1]: 23.6 µM

SMILES: COC(=O)CCC[C@@H]1[C@H]2CCCN3CCC[C@H](CN1Cc1ccc(OC)cc1)[C@@H]23
IC50 [1]: 10.7 µM

SMILES: COc1cc(CN2C[C@H]3CCCN4CCC[C@@H]([C@H]34)[C@H]2CCCC(=O)O)cc(OC)c1OC
IC50 [1]: > 40 µM

SMILES: COc1ccccc1CN1C[C@H]2CCCN3CCC[C@@H]([C@H]23)[C@H]1CCCC(=O)O
IC50 [1]: > 40 µM

SMILES: COC(=O)CCC[C@@H]1[C@H]2CCCN3CCC[C@H](CN1Cc1ccc4ccccc4c1)[C@@H]23
IC50 [1]: 5.8 µM

SMILES: COC(=O)CCC[C@@H]1[C@H]2CCCN3CCC[C@H](CN1Cc1ccc(OC)c(OC)c1)[C@@H]23
IC50 [1]: > 40 µM

SMILES: Fc1ccc(C(=CCC[C@@H]2[C@H]3CCCN4CCC[C@H](CN2Cc2c5ccccc5cc5ccccc25)[C@@H]34)c2ccc(F)cc2)cc1
IC50 [1]: 5.3 µM

SMILES: O=C1CCC[C@@H]2[C@H]3CCCN4CCC[C@H](CN12)[C@@H]34 [SOPHORIDINE]
IC50 [1]: > 80 µM
Activity [4]: Active
